Bioassay records as filed in PubChem.
Rows were chosen to be rich in hits. Some 4.8% of all compounds tested hit in one or more screens of this group.
HSF1 inh: HSF1 inhibition; NIH3T3-HGL HSE-luciferase, MG132-induced, luminescence 8 h; hits give low values; activity change, negative = inhibition, % at 7.5 µM (by protocol); actives 0.77% (n = 300,000); AID 2098;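 active = more than half of replicate wells show activity change below -50%, luminescence cut by over half; inconclusive = some wells, but at most half, below -50%; inactive = no replicate well below -50%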;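 also: luciferase reports HSF-1 transcriptional activity via heat shock element; 0% = median of DMSO wells and -100% = zero luminescence signal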
GPR7 antagonist: blocks human GPR7 receptor signaling; P48145; GPR7-expressing cells, fluorescence antagonist assay; inhibition, % at 4.4 µM; actives 1.1% (n = 290,000); in the data active = inhibition above about 16%, passing the limit was not always enough;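 also: cells stimulated with the agonist NPW; 0% = agonist with vehicle and 100% = vehicle without agonist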
Target sequence (P48145 whole entry, looked up): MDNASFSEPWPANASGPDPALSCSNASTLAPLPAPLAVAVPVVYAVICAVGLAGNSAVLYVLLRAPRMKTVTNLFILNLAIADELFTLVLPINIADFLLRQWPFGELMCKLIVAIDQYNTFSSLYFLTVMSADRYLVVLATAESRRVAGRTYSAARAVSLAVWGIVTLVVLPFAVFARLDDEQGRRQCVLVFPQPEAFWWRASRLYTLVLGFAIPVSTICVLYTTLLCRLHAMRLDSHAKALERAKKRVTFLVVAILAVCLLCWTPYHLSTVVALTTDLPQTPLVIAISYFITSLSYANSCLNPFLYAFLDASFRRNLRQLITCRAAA
Jurkat NFkB inh: inhibitors of the PMA/ionomycin-induced NF-kB reporter in Jurkat cells; AID 435003; inhibition, % at 4 µM; PMA/ionomycin-induced NF-kB luciferase reporter, luminescence; actives 0.53% (n = 330,000); in the data active = inhibition above about 50%
697 NFkB inh: inhibitors of the PMA/ionomycin-induced NF-kB reporter in 697 B cells; AID 435022; inhibition, % at 4 µM; 697 B-cell NF-kB luciferase reporter, 16 h; actives 0.33% (n = 330,000); in the data active = inhibition above about 35%
HSF-1 act: increases HSF-1 driven luciferase reporter signal | NIH3T3-HGL HSF-1 luciferase reporter, MG132, 8 h; 100% = twice DMSO control signal | activation, % at 9 µM | actives 1.7% (n = 300,000) | AID 504408;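 active = mean replicate activation of at least 50% with a set share of replicates each reaching 50%; inconclusive = only one of those two conditions met; inactive = mean below 50% and too few replicates reaching it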;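 also: 0% = median of the neutral control wells and 100% = twice that signal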
T cruzi inh: blocks replication of Trypanosoma cruzi. inhibition, % (test concentration not listed). actives 1.4% (n = 300,000). T. cruzi beta-gal in NIH3T3, luminescence, 90 h;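 active = mean inhibition across valid replicates above about 55%, limit read from the data; inconclusive = mean below that limit but half or more replicates reach it; inactive = mean below it, under half of replicates reach it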;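 also: signal also drops with host cell toxicity which is not excluded here; 0% = plate median of DMSO wells and 100% = zero luminescence signal; higher percent means less beta-gal luminescence so fewer parasites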
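Read-out: Parasite load inhibition, % | Test system: Mouse NIH/3T3 fibroblasts infected with β-gal-expressing T. cruzi Tulahuen C4 | Amount: 5,000 cells/well | Medium: DMEM, 2% fetal bovine serum | Signal: GalScreen β-gal luminescence, detergent lysis, 60 min | Timing: 3 h attach, ≥90 h co-culture | Also added: Tulahuen C4 trypomastigotes, 5000/well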
Jurkat NFkB conf: lowers PMA/ionomycin-induced NF-kB signal in Jurkat cells; Jurkat NF-kB luciferase, 16 h; inhibition, % at 4 µM; actives 27% (n = 2,700); AID 435020; shares compounds with Jurkat NFkB inh;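 active = inhibition reaching about 45% at 4 µM in either replicate, limit read from the data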;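 also: plate controls were PMA/ionomycin stimulated DMSO wells for no effect and unstimulated DMSO wells for full effect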
697 NFkB conf: inhibitors of the PMA/ionomycin-induced NF-kB reporter in 697 B cells, retest; shares compounds with 697 NFkB inh; 697 B-cell NF-kB luciferase, 16 h; inhibition, % at 4 µM; actives 35% (n = 2,000); in the data active = inhibition mostly above about 28%, no sharp cut-off; inactive = mostly below about 22%
* marks the source's active call; other numbers are inactive results; i = inactive; ? = inconclusive; / = not tested or not shown.

SMILES | HSF1 inh | GPR7 antagonist | Jurkat NFkB inh | 697 NFkB inh | HSF-1 act | T cruzi inh | Jurkat NFkB conf | 697 NFkB conf
O=C(/C=C/Nc1ccc(F)cc1F)c1cccs1 | 30 | -12 | -168 | -364 | 77* | -12 | -37 | -197
COc1ccc(-c2csc(N3C(=N)SCC3=O)n2)cc1 | 10 | 2 | -104 | -378 | 10 | 0 | / | -313
Cn1nccc1C(=O)NC1CCCc2c1cnn2-c1ccc(C(C)(C)C)cc1 (stereo not given) | 5 | 13 | 66* | 44* | 22 | -6 | 71* | 103*
COc1ccc2[nH]c3c(c2c1)CCn1c-3nc2ccccc2c1=O | / | 2 | -181 | -488 | / | / | -127 | -318
O=C1N(c2ccccc2)CCN1c1ccccc1 | 18 | 7 | -185 | -269 | ? | -15 | -111 | -180
COc1ccc(-c2cc(-c3ccccc3)no2)cc1 | -4 | / | -224 | -351 | 6 | -18 | -145 | -376
COc1ccc(/C=N/Nc2ncccc2[N+](=O)[O-])c(OC)c1 | -17 | -16 | -157 | -171 | -25 | -16 | 1 | /
Cc1ccc(NC(=O)c2c(C(F)(F)F)nn(C)c2Cl)cc1C | 3 | -10 | -4 | 12 | 3 | -1 | / | /
COCc1cc(CN2CCN(CCCc3ccccc3)C(CCO)C2)ccc1OC (stereo not given) | -10 | -16 | 9 | -2 | -4 | 18 | / | /
Cc1ccccc1C(=O)Nc1nnc(S(=O)(=O)N2CCCCC2)s1 | -2 | -3 | -11 | 8 | -5 | -11 | / | /
CCOc1ccc2nc(NC(=S)N(C)C)sc2c1 | 13 | -10 | -201 | -395 | 32 | 41 | -79 | -246
Cc1ccc(C(=O)O/N=C(\N)Cc2cccs2)c(Cl)c1 | 20 | 5 | -153 | -253 | 30 | 2 | -82 | -282
N#Cc1cccc(NC(=O)Cn2cnc(S(=O)(=O)N3CCOCC3)c2)c1 | 1 | -2 | -2 | -5 | -4 | -8 | / | /
O=c1[nH]oc2cc(Cl)ccc12 | 2 | -8 | 0 | 6 | -3 | / | / | /
CCc1ccc(-c2nc(CS(=O)CC(=O)NCc3ccco3)c(C)o2)cc1 (stereo not given) | -48 | -8 | 51* | 36* | -54 | -30 | 56* | 35*
CCOC(=O)c1c(C)[nH]c(C(=O)OCc2ccccc2F)c1C | 4 | -5 | -166 | -196 | 34 | 38 | -115 | /
O=c1nc(Nc2ccc(OCc3ccccc3)cc2)sc2ncccc12 | 4 | -3 | -55 | i | 9 | 5 | / | i
Nc1c(-c2ccccc2)cnc2c(-c3ccccc3)cnn12 | -5 | 3 | -231 | i | 6 | -4 | -190 | i
O=C(Cc1ccc(Cl)cc1)Nc1ccccc1Sc1ccccc1 | 7 | -6 | 1 | -6 | 20 | 15 | / | /
Cc1cc2sc3ccc(C#CC4(O)CCCCC4)cc3c(=O)c2cc1C | -90* | / | 83* | 88* | -93 | 15 | 97* | 75*
O=C(N/N=C/c1ccccc1)c1ccco1 | 2 | -2 | -3 | -33 | 18 | -5 | / | /
Cc1ccc(C(=O)Nc2cccc(C(F)(F)F)c2)cc1NC(=O)c1ccno1 | -47 | / | 51* | 60* | -56 | -33 | 87* | 61*
CCOC(=O)c1sc(=NC(=O)c2cccc(C)c2)n(C)c1C | -1 | -8 | -186 | -114 | 6 | 23 | -109 | /
N#CC(c1cccc(Cl)c1)c1ccc2c(C(F)(F)F)cc(C(F)(F)F)nc2n1 (stereo not given) | -7 | -12 | 58* | 66* | -10 | 20 | 59* | 33*
COc1ccc(Cl)cc1NC(=O)c1ccc2c(SCC(=O)O)c3c(nc2c1)CCCC3 | 15 | -7 | -1 | 24 | 29 | 15 | / | /
SMILES | HSF1 inh | GPR7 antagonist | Jurkat NFkB inh | 697 NFkB inh | HSF-1 act | T cruzi inh | Jurkat NFkB conf | 697 NFkB conf
CCc1cc2c(=O)c(-c3ccc4c(c3)OCCO4)coc2cc1OC(=O)c1ccco1 | 28 | -12 | -223 | -360 | 30 | 7 | -129 | -407
CCOC(=O)c1sc2nc(-c3ccccc3)ccc2c1N | -11 | -13 | -296 | -336 | 9 | 3 | -80 | -188
Cc1noc(C)c1C(=O)Nc1nc2ccc(Cl)cc2s1 | 15 | -18 | -20 | -83 | 9 | 2 | / | /
COc1ccc(-n2c(C)cc(=O)[nH]c2=O)cc1 | -3 | -11 | -3 | -2 | 2 | -9 | / | /
COc1ccc(-c2c(C)nc3c(-c4ccsc4)cnn3c2N)cc1 | -19 | 8 | -196 | -252 | -21 | 29 | -76 | -165
CCN(CC)C(=O)c1cc2cc([N+](=O)[O-])ccc2s1 | ? | -3 | 7 | 7 | -54 | 3 | / | /
CCOc1ccc(NC(=O)Nc2cccc(C(=O)O)c2)cc1 | -72* | -9 | 82* | 81* | -76 | -7 | 80* | 77*
Cc1cc(C(=O)NC2CCCc3c2cnn3-c2cccc(C)c2C)n(C)n1 (stereo not given) | -4 | 3 | 72* | 77* | -17 | -98 | 78* | 96*
CCN(CC)S(=O)(=O)c1ccc(Oc2ccc(S(=O)(=O)N(CC)CC)cc2)cc1 | 5 | -8 | 55* | 84* | 13 | 7 | 75* | 87*
Cn1c(=NC(=O)c2ccc(S(=O)(=O)N3CCCc4ccccc43)cc2)sc2cc(S(C)(=O)=O)ccc21 | -9 | 2 | 6 | -5 | -6 | 52 | / | /
COc1ccc(-c2cn3ccc4ccccc4c3n2)cc1 | 8 | -11 | -196 | -334 | 24 | 4 | -93 | -227
O=C(NC12CC3CC(CC(C3)C1)C2)c1ccc(-c2cccc(Cl)c2)o1 | -21 | -3 | -138 | -166 | -36 | 44 | / | /
NC(=O)CCCn1c(C(=O)c2cc(Cl)c(N)c(Cl)c2)c2ccc([N+](=O)[O-])cc2[n+]1[O-] | 10 | / | 25 | -314 | 1 | 50 | / | -335
C=C(C)CSc1nc2sc3c(c2c(=O)n1-c1ccc(OC)cc1)CCN(C)C3 | 2 | -12 | 2 | -13 | 9 | 40 | / | /
CCC(=O)Nc1cccc(-c2ccc(N3CCC(C)CC3)nn2)c1 | 6 | 14 | -71 | -258 | 31 | 3 | / | -322
COc1ccc(-c2cc3ccc(OC)cc3cn2)cc1 | / | / | -144 | -327 | / | / | / | -390
COc1ccc(-c2nc(-c3ccncc3)no2)c(OC)c1 | 25 | -6 | -201 | -380 | 48 | -5 | -98 | -283
O[C@@H]1[C@@H](O)C=C2CCN3Cc4cc5c(cc4[C@H]1C23)OCO5 (stereo not given in full) | / | / | 96* | -289 | / | / | 89* | -229
CCCNC(=O)C1CC(=O)N(c2ccc(OCc3ccc(F)cc3)cc2)C1 (stereo not given) | 23 | 2 | -152 | -33 | 26 | 8 | -75 | /
CC(C)CCn1cnc2c(sc3nc4c(cc32)CSC(C)(C)C4)c1=O | -37 | -10 | -208 | -359 | -32 | 1 | -65 | -286
COc1cc(OC)c2c(-c3cccc(-c4ccc(N(C)C)cc4)c3)cc(=O)oc2c1 | / | / | / | -303 | / | / | / | -105
